# Bioassay records as filed in PubChem BioAssay.
# Vif imaging – inhibitors of HIV Vif; HEK293T cells, Vif self-association by quenched fluorescence, imaging, 24 h; inhibition, % at 7.49 µM; 0.35% of 340,000 active; in the data active = inhibition above about 50%, passing the limit was not always enough; inconclusive = no clear call, values can overlap the other calls; inactive = below about 31%
# rRNA inh HTS – selective bacterial rRNA inhibition in E. coli. E. coli WT GFP vs humanized-ribosome RFP mutants, fluorescence, 24 h; active compounds read low; DMSO median 0, no signal -100. GFP signal change (wild-type ribosome), % (test concentration not listed). 1.6% of 350,000 active. AID 720706;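 active = significant combined selectivity score with lowered wild-type GFP, culture density cut under 30%, mutant RFP and density less affected; inactive = any of these conditions unmet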
# S100A4 inh HTS – S100A4-myosin IIA interaction inhibition. P26447. S100A4/TAMRA-MyoIIA peptide fluorescence polarization. inhibition, % at 10.7 µM. 0.14% of 360,000 active;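 active = mean inhibition of at least 70% across replicates, with every replicate also reaching that level; inconclusive = mean inhibition reaches 70% but some replicates fall short; inactive = mean inhibition below 70%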
# Target sequence (P26447 whole entry, looked up): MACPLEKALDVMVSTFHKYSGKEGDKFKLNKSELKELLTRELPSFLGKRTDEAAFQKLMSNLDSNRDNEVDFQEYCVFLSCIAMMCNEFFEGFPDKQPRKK
#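 Material: S100A4 monomer protein | Medium: HEPES pH 7.2 with CaCl2, KCl, NaCl, DTT, Triton | Reagent: Labelled myosin peptide probe, 5 nM | Doses: One dose per compound | Times: 5 min incubation before reading | Benchmarks: Neutral control DMSO, positive control TFP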
# Env fusion inh – inhibitors of HIV Env-mediated cell fusion; inhibition, % at 12.3 µM; 1.1% of 360,000 active; HeLa-JRFL Env/CEM21 cell fusion, luciferase; AID 651610;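 active = mean replicate inhibition score of at least 50 and every replicate individually at or above 50; inconclusive = only one of the two criteria met; inactive = mean below 50 and not all replicates reaching 50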;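 note: 0% = plate neutral controls and 100% = maraviroc near 300 nM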
# miR122 inh – blocks miR-122 activity in Huh7 sensor cells; Huh7 miR-122 Renilla luciferase sensor, 48 h; neutral wells = 0, positive control = 100; activation (reporter increase), % at 12.5 µM; 0.3% of 340,000 active; AID 602342;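 active = mean replicate activation score at least 90 and every replicate individually at or above 90; inconclusive = only one of the two criteria met; inactive = neither criterion met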;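 note: higher luciferase means less miR-122 activity so hits act as miR-122 inhibitors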
# FN deposition inh – fibronectin deposition inhibition; AID 743247; AH1F fibroblasts, Alexa488-fibronectin deposition fluorescence, overnight; inhibition, % at 12.6 µM; 0.086% of 350,000 active;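 active = mean inhibition across replicates of 30% or more, regardless of how many single replicates reach that level; inconclusive = mean under 30% yet at least half of replicates reach 30%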;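 note: positive control wells lacked labelled fibronectin entirely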
#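 Test system: AH1F fibroblast monolayer depositing Alexa488-labelled fibronectin into matrix. Input: 10000 cells per well. Technique: fluorescence, ex 485 nm, em 525 nm. Buffer or medium: DMEM plus 2% serum, read in PBS. Timing: 1 h cell adhesion before compound, then overnight fibronectin incubation. Compound: single dose, pinned. Read-out basis: inhibition from reduced deposited-fibronectin fluorescence.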
# AID977621 – growth inhibition of wild-type GFP E. coli, dose response, H69 mutant RFP, cherry-pick; shares compounds with rRNA inh HTS; E. coli wild-type GFP strain growth, fluorescence, 24 h; activity change, negative = inhibition at 50 µM; 1,900 tested, under 10 active; AID 977621;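 active = Wild-type ribosome reporter drop at least double the humanized mutant ribosome reporter drop, growth loss under a set limit; inconclusive = no clear call, values can overlap the other calls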;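 note: wild-type GFP and H69 mutant RFP strains grown together 50/50 in each well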
# AID977628 – E. coli growth inhibition, wild-type GFP versus h24 humanized RFP strain, dose response, h24 mutant RFP vs wild-type GFP, cherry-pick | shares compounds with rRNA inh HTS | E. coli WT GFP strain growth, fluorescence, 24 h | activity change, negative = inhibition at 50 µM | 1,900 tested, under 10 active | AID 977628;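 active = compound lowering the normal-ribosome reporter at least twice as much as the humanized-ribosome reporter, growth loss under a set limit; inconclusive = no clear call, values can overlap the other calls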;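 note: wild-type GFP and h24 humanized RFP strains co-cultured 1 to 1 per well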
# Starred values were filed as active, the others as inactive; ? = inconclusive; . = no result shown; [ ] = dose if it differs, or a comment. Compounds with a hit are over-represented: about 2.6% of the library has one in this group of screens.
SMILES,Vif imaging,rRNA inh HTS,S100A4 inh HTS,Env fusion inh,miR122 inh,FN deposition inh,AID977621,AID977628
O=C(Nc1ccccc1F)N1CC(=O)N2[C@@H](CO)[C@@H](c3ccc(-c4ccc(F)cc4)cc3)[C@@H]2C1,.,-3,.,.,.,.,.,.
CC[C@@H]1[C@H]2CCCC(=O)N3CC[C@@H](C[C@@H]1OC(=O)NCc1ccccc1)[C@@H]23,5,-8,-3,-18,1,3,.,.
Cc1cc(Cl)n2c(nc3ccccc32)c1C#N,35,2,3,-56,.,-1,.,.
C[C@H](CO)N1C[C@H](C)[C@@H](CN(C)S(=O)(=O)c2ccccc2)Oc2ccc(NS(C)(=O)=O)cc2CC1=O,.,0,26,4[16.7 µM],0[16.7 µM],0,.,.
S=C(NC1CCCC1)NC1CC1,-9,0,23,-5,-15,0,.,.
Cc1ccc(-c2nc3ncccc3o2)cc1NC(=S)NC(=O)c1ccco1,-6,-7,4,-4,.,-11,.,.
COc1ccc(-c2cc(C(=O)N(C)CCc3ccc(OC)c(OC)c3)c3ccccc3n2)cc1,3,-25*,-1,2,.,19,?,.
C[C@@H]1CN([C@@H](C)CO)C(=O)c2cc(NC(=O)CCCN(C)C)ccc2O[C@H]1CN(C)Cc1ccc2c(c1)OCO2,.,5,16,.,.,.,.,.
COc1cccc(S(=O)(=O)N2CCCCN3[C@H](CO)[C@@H](c4ccc(C#CC(C)C)cc4)[C@@H]3C2)c1,.,7,54,.,-1[16.7 µM],.,?,.
COc1cccc(NC(=O)c2ccc(NCCCN3CCC(C)CC3)c([N+](=O)[O-])c2)c1,-4,-25*,7,12,-17,-6,-3.5,?
COc1ccc(NC(=O)N(C)C[C@@H]2Oc3ccc(NS(=O)(=O)c4ccc(F)cc4)cc3CC(=O)N([C@H](C)CO)C[C@H]2C)cc1,.,4,3,-19[16.7 µM],8[16.7 µM],.,.,.
CCN(CC)S(=O)(=O)c1ccc(N2CCCC2)c(NC(=O)c2ccccc2OC)c1,-3,-21*,-4,4,10,1,-16,-9.8
CCc1cccc(NC(=O)c2ccc3c(=O)n4c(nc3c2)CCCCC4)c1,-6,-19*,5,13,-29,-4,-14,-5.3
COc1ccc(CSc2nc3ccccc3c(=O)n2CCCN2CCOCC2)cc1F,-3,-28*,-2,36,-5,-2,-4.5,-18
Cc1c(Cl)c([N+](=O)[O-])nn1Cc1ccc(C(=O)Nc2ccc(Cl)cn2)o1,6,.,.,.,1,.,.,.
COCCN(C(=O)c1ccccc1F)c1nnc(-c2ccc(OC)cc2)s1,-1,-24*,-3,0,.,1,1.6,?
N#Cc1ccc(-c2ccc(C3[C@H]4CNC[C@@H]3N4S(=O)(=O)c3ccc(-c4ccccc4)cc3)cc2)cc1 (stereo not given in full),.,-18*,-19,.,.,11,-5.4,.
Cc1noc(C)c1S(=O)(=O)N(C)C[C@H]1Oc2ccc(NS(=O)(=O)c3ccccc3)cc2CC(=O)N([C@H](C)CO)C[C@H]1C,.,1,-3,-5[16.7 µM],16[16.7 µM],.,.,.
CCc1nc2ccccc2c(C(=O)OCC(=O)NC(=O)c2cccn2C)c1C,-7,-24*,-5,12,-3,0,?,-4.1
Cn1c(COc2ccc(F)cc2)nc2ccccc21,0,-9,0,-55,-12,-6,.,.
CCN1C(=O)c2cccc3c(S(=O)(=O)Nc4ccccn4)ccc1c23,31,.,.,-63,27,9,.,.
O=C(Nc1ccc(Cl)cn1)c1ccc([N+](=O)[O-])o1,17,-21*,4,-7,.,6,-14,-12
Cc1onc(-c2ccccc2)c1C(=O)NC(=S)NNC(=O)c1ccco1,4,-54,1,5,-5,-6,.,.
CC(C)NC(=O)N1[C@@H]2CN(CC(F)(F)F)C[C@H]1C2c1ccc(Br)cc1 (stereo not given in full),.,-14,.,.,.,-2,.,.
COc1ccc(-n2c(COc3cccc(C)c3)n[nH]c2=S)cc1,-2,-20*,-5,2,7,-4,-6.5,0.6
SMILES,Vif imaging,rRNA inh HTS,S100A4 inh HTS,Env fusion inh,miR122 inh,FN deposition inh,AID977621,AID977628
O=C(N/N=C/c1cc(O)ccc1Br)c1cccnc1,-4,-34,-2,8,.,15,.,.
CCC(NC(=O)N(Cc1ccccc1)Cc1ccc2c(c1)OCO2)(C(F)(F)F)C(F)(F)F,2,.,.,-59,-3,4,.,.
Cc1cccc(C)c1NC(=O)CNC(=O)C(C)N1CCN(c2cccc(Cl)c2)CC1 (stereo not given),-4,-22*,55,-4,.,-1,.,-16
Cc1ccc(NC(=O)COC(=O)CCNS(=O)(=O)c2c(Cl)cccc2Cl)cc1,-11,-14*,-3,-9,-3,.,3.4,-8.1
NCC[C@@H]1CC[C@@H](NC(=O)c2ccccc2F)[C@H](CO)O1,.,2,-8,.,.,3,.,.
COCCCNc1ccn2nc(-c3ccccc3)cc2n1,-9,-20*,-5,63*,-7,-8,5.4,.
O=C(CSc1nc(C2CC2)nc2ccccc12)Nc1ccccc1N1CCOCC1,18,-17*,2,10,.,17,-6.2,-7.3
O=C(c1ccc2c(c1)CCN2S(=O)(=O)c1ccccc1)N1CCN(c2ccccc2)CC1,-10,-26*,-12,-8,10,0,.,?
COc1ccccc1C(C(C(=O)c1ccccc1)N1CCOCC1)N1CCOCC1 (stereo not given),9,-14*,-4,1,-10,.,-7.1,?
CO[C@H]1CN(C)C(=O)c2ccc(NC(C)=O)cc2OC[C@H](C)N(Cc2ccncc2)C[C@H]1C,.,-1,7,.,3[16.7 µM],5,.,.
O=S(=O)(Nc1cccc(-c2ccc(N3CCCCCC3)nn2)c1)c1cccc(F)c1,9,-8,2,-13,32,-2,.,.
CNC(=O)c1cc(C(=O)c2ccc(C(F)(F)F)cc2F)c[nH]1,-3,-25*,-1,5,.,6,-7,?
COC(=O)c1ccc2nc(-c3ccco3)c(Cc3ccc(C)cc3)n2c1,.,-29*,-5,1,-2,-4,-6.3,?
Cc1cccc(-c2ccc([C@@H]3[C@@H](CO)N4CCCCN(S(=O)(=O)c5ccccc5C)C[C@@H]34)cc2)c1,.,2,0,.,17[16.7 µM],.,-5.1,-2.2
CCOc1ccc2oc(-c3ccccc3)c(C(=O)N(C)C)c2c1,.,-26*,1,.,1,.,-0.57,-8.5
O=C(NCCc1c[nH]c2ccccc12)/C(=C/c1cccnc1)NC(=O)c1ccccc1,3,-1,0,-13,.,14,.,.
